Activity calls are given as the source filed them. No cut-off for these calls is given here.
Legend:
Entamoeba histolytica [1] = assay: […] activity against Entamoeba histolytica HM-1:IMSS trophozoites after 72 hrs by microdilution method; type: functional, organism-based
Outline: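 E. histolytica trophozoites in TYIS-33 medium; DMSO stocks (1 mg/mL) twofold serially diluted, 1.7×10^4 amoebae/well, nitrogen-gassed, 37 °C for 72 h. Methanol-fixed, eosin-stained, dye released in 0.1 N NaOH, OD 490 nm. Triplicate per concentration, repeated thrice. % inhibition vs log concentration, IC50 from linear regression; metronidazole as reference.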

MCF7 [2] = assay: Cytotoxicity against human MCF7 cells after 48 hrs by MTT assay; type: cell-based; details: MCF7, 48 h
Outline: (§1)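 MCF-7 cells grown in DMEM with 10% FCS and penicillin/streptomycin, seeded at 1.2×10^4 cells/well and grown 48 h before treatment. Stocks prepared in 20% (v/v) DMSO and diluted in medium. After 48 h at 37 °C, MTT (5 mg/mL) added for 4 h, formazan dissolved in DMSO, A570 read with 655 nm reference. Viability relative to untreated cells; triplicate.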

Plasmodium falciparum [3] = assay: Antimicrobial activity against chloroquine-sensitive Plasmodium falciparum 3D7 assessed as inhibition of [3H] hypoxanthine incorporation after 24 hrs by scintillation counting; type: functional, organism-based
Outline: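 Synchronized ring-stage 3D7 culture at 0.5% parasitemia and 1% haematocrit in supplemented RPMI-1640, exposed to serially diluted DMSO stocks for 24 h. [3H]-hypoxanthine added at 0.5 µCi/well for a further 24 h, then DNA harvested onto filter mats and counted by β-scintillation. IC50 from log sigmoid dose-response curves. At least triplicate; chloroquine and quinine as references.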

[4] = Toxicity in human RBC assessed as hemolysis at 100 uM after 48 hrs; type: cell-based, Erythrocyte; details: red blood cells (RBC), read-out: Activity
Outline: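 Fresh human red blood cells at 1% haematocrit in culture medium, incubated 48 h with compound at 100 μM, absorbance read at 412 nm. % haemolysis calculated against 0.5% Triton X100 as the 100% control. At least triplicate, mean ± s.d.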

[5] = Inhibition of beta-haematin formation after 24 hrs by microtiter plate assay; type: functional
Outline: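 Compound mixed with haemin (1 mg/mL in DMSO), water and 0.5 M acetate buffer at pH 4.7, then incubated 24 h. Unreacted haemin removed by three DMSO washes with centrifugation at 1500 g. β-haematin dissolved in 2 M NaOH, diluted twofold, absorbance read at 405 nm. IC50 taken from the data. Chloroquine and quinine as positive controls; at least triplicate.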

[6] = Inhibition of beta-haematin formation at 100 uM after 24 hrs by microtiter plate assay; type: functional
Entamoeba histolytica [7] = assay: Ratio of metronidazole IC50 to compound IC50 for Entamoeba histolytica HM-1:IMSS trophozoites; type: functional
Plasmodium falciparum [8] = assay: Inhibition of Plasmodium falciparum cysteine protease
Plasmodium falciparum [9] = assay: Inhibition of Plasmodium falciparum falcipain
[10] = Cytotoxicity against human MCF7 cells assessed as cell growth inhibition at 50 uM after 48 hrs by MTT assay; type: cell-based; details: read-out: GI; outline: as §1
[11] = Cytotoxicity against human MCF7 cells assessed as cell growth inhibition at 100 uM after 48 hrs by MTT assay; type: cell-based; details: read-out: GI; outline: as §1
MCF7 [12] = assay: Cytotoxicity against human MCF7 cells assessed as cell growth inhibition after 48 hrs by MTT assay; type: cell-based; details: mcf7, 48 h; outline: as §1
[13] = system: Radical scavenging activity; assay: Antioxidant activity assessed as DPPH radical scavenging activity after 30 mins; type: functional
Outline: (§2)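 Compounds added to DPPH• in methanol, kept in the dark at room temperature for 30 min, absorbance read at 540 nm. Scavenging given as % decrease in absorbance relative to a drug-free DPPH• control, with a MeOH/DMSO background control. Ascorbic acid as comparator; triplicate.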

[14] = system: Radical scavenging activity; assay: Antioxidant activity assessed as DPPH radical scavenging activity at 80 uM after 30 mins; type: functional; outline: as §2
Plasmodium falciparum [15] = assay: Antimicrobial activity against chloroquine-resistant Plasmodium falciparum FCB1; type: functional, organism-based; details: FcB1/Columbia
Plasmodium falciparum [16] = assay: Antimicrobial activity against chloroquine-sensitive Plasmodium falciparum 3D7 assessed as inhibition of [3H] hypoxanthine incorporation at 100 uM after 24 hrs by scintillation counting; type: functional

| IC50 (Entamoeba histolytica [1]) | IC50 (Plasmodium falciparum [3]) | inhibition (Plasmodium falciparum [8]) | inhibition (Plasmodium falciparum [9]) | IC50 [13] | SMILES | IC50 (MCF7 [2]) | hemolysis at 48 h, 100 µM [4] | IC50 [5] | inhibition [6] | Ratio IC50 (Entamoeba histolytica [7]) | inhibition at 48 h, 50 µM [10] | inhibition at 48 h, 100 µM [11] | Activity (MCF7 [12]) | Activity [14] | IC50 (Plasmodium falciparum [15]) | inhibition at 100 µM (Plasmodium falciparum [16]) |
| --- | --- | --- | --- | --- | --- | --- | --- | --- | --- | --- | --- | --- | --- | --- | --- | --- |
| 0.05 µM | 31.3 µM | inactive | inactive |  | Cc1ccc2cc(/C=C/C(=O)c3ccccn3)c(Cl)nc2c1 | 75.7 µM | 0.47% | > 100 µM | 15% | 29.2 | 36% | 66% | Dose-dependent effect |  |  |  |
|  |  |  |  | 20.1 µM | O=C1O[C@H]([C@@H](O)CO)C(O)=C1O [ASCORBIC ACID] |  |  |  |  |  |  |  |  |  |  |  |
| 4.09 µM | 74.8 µM | inactive | inactive |  | Cc1ccc2nc(Cl)c(/C=C/C(=O)c3ccc(Br)cc3)cc2c1 |  | 1.4% | > 100 µM | 55.4% |  |  |  |  |  |  |  |
| 1.45 µM | 31.5 µM | inactive | inactive |  | Cc1ccc2nc(Cl)c(/C=C/C(=O)c3ccccn3)cc2c1 |  | 1.55% | > 100 µM | 11.5% |  |  |  |  |  |  |  |
| 7.03 µM | 50.4 µM | inactive | inactive |  | C/C(=C\c1cc2ccc(C)cc2nc1Cl)C(=O)c1cccc(Cl)c1 |  | 1.44% | > 100 µM | 5.64% |  |  |  |  | 0.78% |  |  |
| 1.46 µM |  |  |  |  | Cc1ncc([N+](=O)[O-])n1CCO [METRONIDAZOLE] | > 100 µM |  |  |  |  |  |  |  |  |  |  |
| 0.09 µM | 47.1 µM | inactive | inactive |  | C/C(=C\c1cc2ccc(C)cc2nc1Cl)C(=O)c1cccc(Br)c1 | > 100 µM | 1.04% | > 100 µM | 10.5% | 16 |  |  |  | 2.27% |  |  |
| 2.79 µM | > 100 µM | inactive | inactive |  | C/C(=C\c1cc2cc(C)ccc2nc1Cl)C(=O)c1cccc(Br)c1 |  | 1.53% | > 100 µM | 13.3% |  |  |  |  |  |  | 51.1% |
| 5.3 µM | 32 µM | inactive | inactive |  | O=C(/C=C/c1cc2ccccc2nc1Cl)c1ccccn1 |  | 1.1% | > 100 µM | 12.3% |  |  |  |  |  |  |  |
| 0.06 µM | > 100 µM | inactive | inactive |  | C/C(=C\c1cc2cc(C)ccc2nc1Cl)C(=O)c1cccc(Cl)c1 | > 100 µM | 1.24% | > 100 µM | 14.4% |  |  |  |  |  |  | 8.74% |
| 7.53 µM | 59.7 µM | inactive | inactive |  | Cc1ccc2cc(/C=C/C(=O)c3cccc(Br)c3)c(Cl)nc2c1 |  | 1.09% | > 100 µM | 27.5% |  |  |  |  |  |  |  |
| 3.65 µM | > 100 µM | inactive | inactive |  | C/C(=C\c1cc2ccccc2nc1Cl)C(=O)c1cccc(Br)c1 |  | 2.17% | > 100 µM | 9.35% |  |  |  |  | 1.43% |  | 34.3% |
| 1.03 µM | 50.1 µM | inactive | inactive |  | Cc1ccc2nc(Cl)c(/C=C/C(=O)c3cccc(Br)c3)cc2c1 | > 100 µM | 1.68% | > 100 µM | 14.9% |  |  |  |  |  |  |  |
|  |  |  |  |  | C=C[C@H]1C[N@@]2CC[C@H]1C[C@H]2[C@H](O)c1ccnc2ccc(OC)cc12 [QUININE] |  | 1.22% |  |  |  |  |  |  |  |  |  |
| 3.45 µM | > 100 µM | inactive | inactive |  | O=C(/C=C/c1cc2ccccc2nc1Cl)c1cccc(Br)c1 |  | 1.38% | > 100 µM | 16% |  |  |  |  |  |  | 61.2% |
|  |  |  |  |  | CCN(CC)CCCC(C)Nc1ccnc2cc(Cl)ccc12 (configuration not stated) [CHLOROQUINE] |  | 0.72% | 25 µM |  |  |  |  |  | 4.06% |  |  |
| 3.38 µM | 44.6 µM | inactive | inactive |  | O=C(/C=C/c1cc2ccccc2nc1Cl)c1ccc(Br)cc1 |  | 2.2% | > 100 µM | 13.6% |  |  |  |  |  |  |  |

| SMILES | IC50 (Entamoeba histolytica [1]) | IC50 (Plasmodium falciparum [3]) | inhibition (Plasmodium falciparum [8]) | inhibition (Plasmodium falciparum [9]) | IC50 [13] | IC50 (MCF7 [2]) | hemolysis at 48 h, 100 µM [4] | IC50 [5] | inhibition [6] | Ratio IC50 (Entamoeba histolytica [7]) | inhibition at 48 h, 50 µM [10] | inhibition at 48 h, 100 µM [11] | Activity (MCF7 [12]) | Activity [14] | IC50 (Plasmodium falciparum [15]) | inhibition at 100 µM (Plasmodium falciparum [16]) |
| --- | --- | --- | --- | --- | --- | --- | --- | --- | --- | --- | --- | --- | --- | --- | --- | --- |
| O=C(/C=C/c1cc2ccccc2nc1Cl)c1ccc(Cl)cc1 | 0.05 µM | 39.2 µM | inactive | inactive |  | > 100 µM | 1.74% | > 100 µM | 19.5% | 29.2 |  |  |  | 3.69% | > 200 µM |  |
| Cc1ccc2cc(/C=C/C(=O)c3ccc(Cl)cc3)c(Cl)nc2c1 | 6.91 µM |  | inactive | inactive |  |  |  |  |  |  |  |  |  |  | > 200 µM |  |
| C=C[C@H]1CN2CC[C@H]1C[C@H]2[C@H](O)c1ccnc2ccc(OC)cc12 [QUININE] |  | 0.14 µM |  |  |  |  |  | 65.8 µM |  |  |  |  |  | 2.65% |  |  |
